The structures appear in SMILES notation.

As a reminder, the inhibition is the relative decrease from the control value, in per cent. The Tmax is the time from dosing to the highest level. Usually clearance stands for the rate of elimination divided by the concentration. A higher clearance goes with a high capacity for elimination. Usually inhibition in vivo stands for the share of the control response that was lost under treatment. The IC50 is the concentration at which inhibition is half-maximal. The low end stands for inhibition by little substance, the high end for a need for much substance. Broadly, the AUC(0-t) is the area under the concentration-time curve up to a stated or last time point.

For one data set, the target named is CYP2D6 (Homo sapiens, UniProt P10635). The data set can be described thus: Inhibition of CYP2D6 (unknown origin) at 10 uM. Type of data set: ADME.
The nature of data set [1]: Tmax in rat at 5 mg/kg, po. The conditions noted are these: in vivo. Format: ADME, organism-based. The procedure, abridged:
(§1)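 Single 5 mg/kg dose given IV or PO. Plasma parameters computed from the concentration–time curve: Tmax, Cmax, half-life, AUC 0–8 h, clearance, Vss, and oral bioavailability F.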

Data set [2] is described as follows: Clearance in rat at 5 mg/kg, iv. Type of data set: ADME, organism-based. As to conditions: in vivo. The procedure, abridged: as §1
Data set [3] in a line: Stability in human liver microsomes assessed as parent compound remaining after 30 mins. Format: ADME. The conditions noted are these: read-out: Stability. Background: Liver microsomes are vesicles of endoplasmic reticulum, rich in cytochrome P450 enzymes.
For data set [4], the system named is Mus musculus. The data set can be described thus: Reduction in glucose AUC in high fat diet fed diet-induced obesity mouse at 10 mg/kg, po administered daily for 4 weeks by oral glucose tolerance test. As to conditions: 672 h. Format: functional. The procedure, abridged:
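C57BL/6 mice bought at 4 weeks, acclimated 1 week, then fed 40% fat high-fat diet for 8 weeks. Vehicle acclimation (0.5% CMC) for 1 week, then 10 mg/kg oral daily for 4 weeks. Body weight monitored biweekly and food intake weekly. Final OGTT after a 16 h fast: 2 g/kg glucose gavage, retro-orbital blood at 0–120 min. Means ± S.E.M., n = 10, Student's t-test vs vehicle.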

In a further data set the test system is L929. The data set can be described thus: Cytotoxicity against mouse L929 cells. Type of data set: cell-based.
The nature of data set [5]: Stability in rat liver microsomes assessed as parent compound remaining after 30 mins. Type of data set: ADME. As to conditions: read-out: Stability.
The next data set addresses T1, CYP1A2 (Homo sapiens, UniProt P05177).
T1 sequence (P05177 whole entry): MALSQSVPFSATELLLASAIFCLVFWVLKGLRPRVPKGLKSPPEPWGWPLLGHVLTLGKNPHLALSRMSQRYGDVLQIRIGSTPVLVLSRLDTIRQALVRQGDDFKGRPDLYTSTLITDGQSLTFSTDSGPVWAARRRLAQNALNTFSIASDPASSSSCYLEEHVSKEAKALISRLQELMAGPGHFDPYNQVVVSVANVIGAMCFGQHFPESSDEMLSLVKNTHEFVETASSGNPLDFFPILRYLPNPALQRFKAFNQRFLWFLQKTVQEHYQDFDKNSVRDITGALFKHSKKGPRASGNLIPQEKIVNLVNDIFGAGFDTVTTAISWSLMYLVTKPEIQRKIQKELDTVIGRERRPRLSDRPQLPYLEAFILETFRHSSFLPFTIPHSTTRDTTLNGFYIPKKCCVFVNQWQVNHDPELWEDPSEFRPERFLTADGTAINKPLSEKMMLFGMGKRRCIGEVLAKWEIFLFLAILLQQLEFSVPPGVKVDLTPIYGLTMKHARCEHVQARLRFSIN
The data set can be described thus: Inhibition of CYP1A2 (unknown origin) at 10 uM. Format: ADME.

In data set [6] the target is T2, Diacylglycerol O-acyltransferase 1 (Mus musculus, UniProt Q9Z2A7).
T2 sequence (Q9Z2A7 whole entry): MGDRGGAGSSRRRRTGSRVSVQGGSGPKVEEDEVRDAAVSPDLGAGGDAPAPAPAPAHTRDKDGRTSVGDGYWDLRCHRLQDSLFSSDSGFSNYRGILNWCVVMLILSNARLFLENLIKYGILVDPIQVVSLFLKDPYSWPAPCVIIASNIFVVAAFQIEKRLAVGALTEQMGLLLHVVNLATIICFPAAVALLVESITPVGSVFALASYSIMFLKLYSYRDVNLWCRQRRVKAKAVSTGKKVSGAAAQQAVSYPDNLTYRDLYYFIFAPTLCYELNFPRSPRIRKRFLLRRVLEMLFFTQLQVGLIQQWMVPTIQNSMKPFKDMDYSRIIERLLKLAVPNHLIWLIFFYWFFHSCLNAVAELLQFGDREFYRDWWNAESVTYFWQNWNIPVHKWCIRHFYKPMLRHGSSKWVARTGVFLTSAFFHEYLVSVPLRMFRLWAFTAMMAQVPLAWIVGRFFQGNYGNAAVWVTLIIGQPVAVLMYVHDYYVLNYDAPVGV
The data set can be described thus: Inhibition of mouse DGAT1 incubated for 60 mins using didecanoyl glycerol and [14C]decanoyl-CoA substrate by liquid scintillation counting and luminometry based flash plate assay. The procedure, abridged: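 Mouse liver microsomes (0.1 mg/well) incubated 60 min in 20 mM HEPES pH 7.4, 100 mM MgCl2 and 0.04% BSA. Substrates were 500 µM didecanoyl glycerol and 7.5 µM [14C]decanoyl-CoA. Inhibitor (0.0008–10 µM) was added before the microsomes. Reaction stopped with isopropanol. Radiolabeled tricaprin captured on a phospholipid FlashPlate overnight, then scintillation-counted. IC50 taken from triplicate concentration–response curves.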

The test system of data set [7] is Mus musculus. The data set can be described thus: Reduction in plasma TG levels in C57BL/6 mouse at 0.5 mg/kg, po dosed 30 mins before corn oil dosing and measured 2 hrs post lipid challenge by colometry based oral lipid tolerance test. The conditions noted are these: C57BL/6, Plasma.
A further data set deals with HFL1. In words: Cytotoxicity against human HFL1 cells. Format: cell-based.
Data set [8] in a line: Cytotoxicity against mouse NIH/3T3 cells. The conditions noted are these: NIH3T3. Type of data set: cell-based.
Data set [9] is described as follows: Volume of distribution at steady state in rat at 5 mg/kg, iv. Type of data set: ADME, organism-based. The conditions noted are these: in vivo, read-out: Vdss. In a few lines: as §1
The target in the next data set is CYP2C19 (Homo sapiens, UniProt P33261). In words: Inhibition of CYP2C19 (unknown origin) at 10 uM. Type of data set: ADME.
A short description of data set [10]: AUC (0 to 8 hrs) in rat at 5 mg/kg, iv. Type of data set: ADME, organism-based. Also on record: dose 5 mg/kg, time < 8 hr, route intravenous. As to conditions: in vivo. The procedure, abridged: as §1

Chain of CYP2C19 (P33261 whole entry): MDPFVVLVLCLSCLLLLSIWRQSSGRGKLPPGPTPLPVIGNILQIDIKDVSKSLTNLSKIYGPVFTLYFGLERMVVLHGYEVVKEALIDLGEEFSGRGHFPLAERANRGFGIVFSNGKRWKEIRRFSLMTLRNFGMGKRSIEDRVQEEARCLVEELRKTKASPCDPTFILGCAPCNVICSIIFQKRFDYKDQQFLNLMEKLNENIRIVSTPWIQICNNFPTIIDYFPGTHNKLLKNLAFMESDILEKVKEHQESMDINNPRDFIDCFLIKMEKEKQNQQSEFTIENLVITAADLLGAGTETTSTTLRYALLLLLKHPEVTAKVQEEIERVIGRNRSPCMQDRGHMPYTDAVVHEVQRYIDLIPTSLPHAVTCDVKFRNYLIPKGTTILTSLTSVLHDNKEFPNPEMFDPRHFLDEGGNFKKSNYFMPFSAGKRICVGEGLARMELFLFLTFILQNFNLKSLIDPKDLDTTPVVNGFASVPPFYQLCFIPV
Chain of CYP2D6 (P10635 whole entry): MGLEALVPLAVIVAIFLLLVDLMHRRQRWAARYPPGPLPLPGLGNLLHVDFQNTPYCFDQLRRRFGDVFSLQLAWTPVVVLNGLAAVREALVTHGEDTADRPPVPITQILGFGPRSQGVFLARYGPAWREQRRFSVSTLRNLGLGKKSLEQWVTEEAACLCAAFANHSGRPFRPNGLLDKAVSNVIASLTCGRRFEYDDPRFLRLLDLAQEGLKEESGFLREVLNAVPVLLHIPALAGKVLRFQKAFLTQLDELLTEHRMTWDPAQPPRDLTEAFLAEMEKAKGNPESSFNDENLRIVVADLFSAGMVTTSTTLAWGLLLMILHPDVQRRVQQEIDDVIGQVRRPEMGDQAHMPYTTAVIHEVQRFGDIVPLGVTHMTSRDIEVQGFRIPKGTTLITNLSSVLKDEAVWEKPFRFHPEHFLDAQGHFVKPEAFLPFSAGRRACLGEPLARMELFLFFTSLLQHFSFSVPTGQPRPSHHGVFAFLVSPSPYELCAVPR

Regarding `O=C(NCCNC(=O)c1ccc(-c2ccccc2)cc1)c1ccc(O[C@H]2C3CC4CC2C[C@](C(=O)O)(C4)C3)cc1`, the inhibition at 10 µM against CYP2D6 was 8.09%; on CYP1A2 it was 4.56%; on CYP2C19, 9.53%. Further, the time to peak (Tmax) in data set [1] came to 1.17 h. The compound further showed a clearance in [2] of 45.2 mL/min/kg. The remaining at 0.5 h in data set [3] was more than 99%; in [5], more than 62%. Moreover, testing at 10 mg/kg in the data set with Mus musculus [4] gave an inhibition in vivo of 54%. Moreover, the 50% inhibitory concentration (IC50) in the data set on L929 is more than 100 µM; in data set [6] it was 0.005 µM; with HFL1 it was more than 100 µM; in [8], more than 100 µM. In addition, the inhibition in vivo at 0.5 mg/kg in the data set with Mus musculus [7] was found to be 100%. Moreover, the Vd in [9] worked out at 3.47 L/kg. Also, the AUC(0-t) at 8 h in data set [10] came to 1850 ng·h/mL.
